Converted amounts (≈) assume the structure as drawn.
Legend:
[1] = test system: Hepatitis C virus; test: Inhibition of HCV 1b NS5Bdelta21 polymerase assessed as [3H]UTP incorporated into the biotinylated primer after 90 mins by scintillation counting; type: functional, Hepatitis C virus subtype 1b
[2] = Cytotoxicity against human HuH7 cells; type: cell-based, Huh-7; details: read-out: TC50 (the source's name)
[3] = test system: Hepatitis C virus; test: Antiviral activity against HCV1b in human Huh7 cells assessed as reduction of viral RNA replication after 72 hrs by luciferase reporter assay; type: functional, organism-based, Hepacivirus hominis; details: genotype 1b, Huh-7, 72 h
[4] = Inhibition of calf thymus DNA-directed RNA polymerase 2 assessed as [33P]UTP incorporated into the RNA after 120 mins by scintillation counting; design: species or system Bos taurus
[5] = Solubility in phosphate buffer at pH 7.2 after 24 hrs by shake flask method; type: physicochemical
[6] = Permeability across human Caco-2 cells; type: ADME, cell-based; details: read-out: permeability
[7] = (§1) Half life in human liver microsomes at 10 uM; type: ADME, Microsome; details: liver microsomes
How it was run: (§2)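 Half-life was measured with compound at 10 µM in human or rat liver microsomes.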

[8] = Half life in rat liver microsomes at 10 uM; type: ADME, Microsome; how it was run: as §2
[9] = target: Cytochrome P450 2C9 (Homo sapiens, UniProt P11712); test: Inhibition of CYP2C9; type: ADME
[10] = target: Cytochrome P450 2C19 (Homo sapiens, UniProt P33261); test: Inhibition of CYP2C19; type: ADME
[11] = Cmax in Sprague-Dawley rat plasma at 5 mg/kg, po; type: ADME, organism-based; design: dose 5 mg/kg, route oral
How it was run: (§3)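 Male Sprague-Dawley rats, fasted overnight, given 5 mg/kg by oral gavage in 0.5% methocel/0.3% Tween-80. Plasma was pooled from three animals at each time point over 0–8 h. Compound was quantified after liquid–liquid extraction by HPLC with UV detection.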

[12] = Tmax in Sprague-Dawley rat plasma at 5 mg/kg, po; type: ADME, organism-based; design: dose 5 mg/kg, route oral; how it was run: as §3
[13] = AUC in Sprague-Dawley rat plasma at 5 mg/kg, po; type: ADME, organism-based; design: dose 5 mg/kg, route oral; how it was run: as §3
[14] = Mean residence time in Sprague-Dawley rat plasma at 5 mg/kg, po; type: ADME, organism-based; design: dose 5 mg/kg, route oral; how it was run: as §3
[15] = organism: Homo sapiens; test: Protein binding in human plasma by equilibrium dialysis method; details: read-out: PPB (converted)
[16] = test system: Liver microsomes; test: as §1; type: ADME, Microsome; details: microsomes, 10 µM; how it was run: as §2
[17] = target: Cytochrome P450 3A4 (Homo sapiens, UniProt P08684); test: Inhibition of CYP3A4; type: ADME
Sequence of Cytochrome P450 3A4 (P08684 whole entry): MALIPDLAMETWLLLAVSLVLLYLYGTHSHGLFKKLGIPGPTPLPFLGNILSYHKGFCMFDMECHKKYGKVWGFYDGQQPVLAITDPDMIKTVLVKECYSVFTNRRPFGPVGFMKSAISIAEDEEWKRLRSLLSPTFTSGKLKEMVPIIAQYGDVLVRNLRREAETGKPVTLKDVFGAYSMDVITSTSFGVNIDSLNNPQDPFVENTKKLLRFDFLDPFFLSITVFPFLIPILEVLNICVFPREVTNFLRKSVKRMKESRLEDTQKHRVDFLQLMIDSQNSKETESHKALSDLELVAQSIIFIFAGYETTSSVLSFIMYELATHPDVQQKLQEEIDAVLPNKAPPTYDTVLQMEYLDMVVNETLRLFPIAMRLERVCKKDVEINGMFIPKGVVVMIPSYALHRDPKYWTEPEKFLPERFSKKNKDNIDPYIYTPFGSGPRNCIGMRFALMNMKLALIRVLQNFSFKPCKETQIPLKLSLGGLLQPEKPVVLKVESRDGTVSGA

Sequence of Cytochrome P450 2C9 (P11712 whole entry): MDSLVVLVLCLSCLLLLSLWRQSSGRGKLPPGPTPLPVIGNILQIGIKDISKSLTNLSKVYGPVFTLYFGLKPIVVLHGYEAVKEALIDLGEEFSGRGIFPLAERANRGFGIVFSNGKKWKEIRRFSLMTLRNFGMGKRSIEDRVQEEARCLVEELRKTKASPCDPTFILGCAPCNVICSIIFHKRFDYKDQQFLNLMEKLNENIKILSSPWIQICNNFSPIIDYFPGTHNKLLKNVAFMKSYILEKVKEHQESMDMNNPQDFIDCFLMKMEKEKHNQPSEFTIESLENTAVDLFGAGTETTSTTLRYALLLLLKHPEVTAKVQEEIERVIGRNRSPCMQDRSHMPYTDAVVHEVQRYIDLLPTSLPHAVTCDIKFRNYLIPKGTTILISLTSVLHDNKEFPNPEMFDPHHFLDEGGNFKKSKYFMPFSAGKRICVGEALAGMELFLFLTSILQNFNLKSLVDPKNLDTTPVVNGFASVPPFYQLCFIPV
Sequence of Cytochrome P450 2C19 (P33261 whole entry): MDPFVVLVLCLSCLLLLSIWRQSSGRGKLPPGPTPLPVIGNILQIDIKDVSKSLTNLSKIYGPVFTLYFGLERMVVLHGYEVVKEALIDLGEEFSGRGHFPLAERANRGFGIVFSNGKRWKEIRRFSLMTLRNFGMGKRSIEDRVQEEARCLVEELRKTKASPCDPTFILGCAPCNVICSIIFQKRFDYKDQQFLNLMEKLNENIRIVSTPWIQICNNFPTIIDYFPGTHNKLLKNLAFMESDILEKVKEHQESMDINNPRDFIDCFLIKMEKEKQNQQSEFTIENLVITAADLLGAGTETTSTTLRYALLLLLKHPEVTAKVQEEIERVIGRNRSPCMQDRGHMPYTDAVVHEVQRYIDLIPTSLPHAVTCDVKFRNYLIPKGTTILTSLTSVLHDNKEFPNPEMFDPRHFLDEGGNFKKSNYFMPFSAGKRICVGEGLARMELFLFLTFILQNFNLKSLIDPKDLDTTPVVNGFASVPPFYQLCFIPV

SMILES | IC50 [1] [µM] | CC50 [2] [µM] | EC50 [3] [µM] | IC50 [4] [µM] | further results
O=C(O)/C=C/c1ccc(NC(=O)C2(NC(=O)c3ccc4c(c3)nc(-c3ccoc3)n4C3CCCCC3)CCC2)cc1 | 0.05 | > 10 | 1.1 | > 250 | 
O=C(O)/C=C/c1ccc(NC(=O)C2(NC(=O)c3ccc4c(c3)nc(-c3ccco3)n4C3CCCCC3)CCC2)cc1 | 0.11 | > 10 | 1.2 | > 250 | 
O=C(O)/C=C/c1ccc(NC(=O)C2(NC(=O)c3ccc4c(c3)nc(-c3ccsc3)n4C3CCCCC3)CCC2)cc1 | 0.12 | > 10 | 1.5 | > 250 | 
Cn1cccc1-c1nc2cc(C(=O)N[C@@H](Cc3c[nH]c4ccc(O)cc34)c3cscn3)ccc2n1C1CCCCC1 | 0.73 | > 10 | 2.7 |  | 
Cn1cccc1-c1nc2cc(C(=O)NC3(C(=O)Nc4ccc(/C=C/C(=O)O)cc4)CCC3)ccc2n1C1CCCCC1 | 0.09 | > 10 | 0.7 | > 250 | 
O=C(N[C@@H](Cc1c[nH]c2ccc(O)cc12)c1cscn1)c1ccc2c(c1)nc(-c1ccccn1)n2C1CCCCC1 | 0.69 | > 10 | 1.9 |  | 
O=C(O)/C=C/c1ccc(NC(=O)C2(NC(=O)c3ccc4c(c3)nc(-c3ccccn3)n4C3CCCCC3)CCC2)cc1 | 0.1 | > 10 | 0.7 | > 250 | 
O=C(N[C@@H](Cc1c[nH]c2ccc(O)cc12)c1cscn1)c1ccc2c(c1)nc(-c1ccccc1)n2C1CCCCC1 | 1.16 | > 10 | 2.4 |  | 
O=C(O)/C=C/c1ccc(NC(=O)C2(NC(=O)c3ccc4c(c3)nc(-c3ccccc3)n4C3CCCCC3)CCC2)cc1 | 0.2 | > 10 | 1.2 | > 250 | 
O=C(O)/C=C/c1ccc(NC(=O)C2(NC(=O)c3ccc4c(c3)nc(-c3ccoc3)n4C3CCCCC3)CCCC2)cc1 |  | > 10 | 0.88 | > 250 | solubility thermodynamic at 24 h [5]: 125 µg/mL (≈ 221 µM); Papp [6]: 3.9 ×10⁻⁶ cm/s; half-life at 10 µM [7]: 77 min; half-life at 10 µM [8]: 54 min; IC50 [9]: 11.5 µM; IC50 [10]: 7.7 µM
O=C(O)/C=C/c1ccc(NC(=O)C2(NC(=O)c3ccc4c(c3)nc(-c3ccccn3)n4C3CCCCC3)CCCC2)cc1 |  | > 10 | 0.58 | > 250 | solubility thermodynamic at 24 h [5]: 100 µg/mL (≈ 173 µM); Papp [6]: 9.5 ×10⁻⁶ cm/s; half-life at 10 µM [7]: 67 min; half-life at 10 µM [8]: 17 min; IC50 [9]: 4 µM; IC50 [10]: 7.4 µM; Cmax [11]: 580 nM; Tmax [12]: 30 min; AUC [13]: 0.51 µM·h; MRT [14]: 44.4 min; fraction unbound [15]: 0.124
O=C(O)/C=C/c1ccc(NC(=O)C2(NC(=O)c3ccc4c(c3)nc(-c3cccs3)n4C3CCCCC3)CCC2)cc1 | 0.11 | > 10 | 1.2 | > 250 | 
O=C(N[C@@H](Cc1c[nH]c2ccc(O)cc12)c1cscn1)c1ccc2c(c1)nc(-c1cccs1)n2C1CCCCC1 | 0.45 | > 10 | 2.8 |  | 
O=C(N[C@@H](Cc1c[nH]c2ccc(O)cc12)c1cscn1)c1ccc2c(c1)nc(-c1ccco1)n2C1CCCCC1 | 0.27 | > 10 | 3.4 |  | 
O=C(N[C@@H](Cc1c[nH]c2ccc(O)cc12)c1cscn1)c1ccc2c(c1)nc(-c1ccsc1)n2C1CCCCC1 | 0.52 | > 10 | 2.9 |  | 
O=C(N[C@@H](Cc1c[nH]c2ccc(O)cc12)c1cscn1)c1ccc2c(c1)nc(-c1ccoc1)n2C1CCCCC1 | 0.22 | > 10 | 3.6 |  | solubility thermodynamic at 24 h [5]: < 0.1 µg/mL; t1/2 [16]: 26 min; IC50 [17]: 0.44 µM

The next lines start with results.

IC50 [1] [µM] | SMILES | CC50 [2] [µM] | EC50 [3] [µM] | IC50 [4] [µM] | further results
0.08 | O=C(N[C@@H](Cc1c[nH]c2ccc(O)cc12)C(=O)O)c1ccc2c(c1)nc(-c1cccs1)n2C1CCCCC1 |  |  |  | 
0.06 | Cn1cccc1-c1nc2cc(C(=O)N[C@@H](Cc3c[nH]c4ccc(O)cc34)C(=O)O)ccc2n1C1CCCCC1 |  |  |  | 
0.23 | O=C(N[C@@H](Cc1c[nH]c2ccc(O)cc12)C(=O)O)c1ccc2c(c1)nc(-c1ccccc1)n2C1CCCCC1 |  |  |  | 
0.08 | O=C(N[C@@H](Cc1c[nH]c2ccc(O)cc12)C(=O)O)c1ccc2c(c1)nc(-c1ccco1)n2C1CCCCC1 |  |  |  | 
0.16 | O=C(N[C@@H](Cc1c[nH]c2ccc(O)cc12)C(=O)O)c1ccc2c(c1)nc(-c1ccsc1)n2C1CCCCC1 |  |  |  | 
0.03 | O=C(N[C@@H](Cc1c[nH]c2ccc(O)cc12)C(=O)O)c1ccc2c(c1)nc(-c1ccoc1)n2C1CCCCC1 |  |  |  | 
0.14 | O=C(N[C@@H](Cc1c[nH]c2ccc(O)cc12)C(=O)O)c1ccc2c(c1)nc(-c1ccccn1)n2C1CCCCC1 |  |  |  | 

— ChEMBL document CHEMBL1155433, “Benzimidazole Thumb Pocket I finger-loop inhibitors of HCV NS5B polymerase: improved drug-like properties through C-2 SAR in three sub-series” (Bioorg Med Chem Lett, 2010)
